The results in this text go back to ChEMBL document CHEMBL2029211, “From a marine neuropeptide to antimicrobial pseudopeptides containing aza-β(3)-amino acids: structure and activity” (J Med Chem, 2012).

One data set has as its system Escherichia coli. The experiment in a line: Antibacterial activity against Escherichia coli after 20 hrs by liquid growth inhibition assay. Type of data set: functional. In short, it runs like this: (§1)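 Liquid growth inhibition with peptides dissolved in distilled water, final 20–640 μg.mL-1, added to mid-log bacteria at starting D600 = 0.001. Standard strains in poor broth (1% peptone, 0.5% NaCl, pH 7.5); pathogenic strains in poor broth plus 0.3% beef extract. Incubated 20 h at 30°C; growth read as OD at 595 nm; MIC taken as lowest concentration giving 100% inhibition.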

A short description of data set [1]: (§2) Cytotoxicity against CHOK1 cells assessed as cell viability at 640 ug/ml after 36 hrs by MTT assay. The settings on record: chinese hamster, CHO-K1 cells; read-out: Activity. Format: cell-based, Cricetulus griseus, CHO-K1. The gist of the method: (§3)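 CHO-K1 cells (1.34×10^4/well) in Ham F12 with L-glutamine and 10% foetal calf serum were preincubated 6 h at 37 °C, 5% CO2. Peptides in PBS were added at final 20–640 μg.mL−1 for 36 h. Viability was read by MTT reduction at 570 nm, with PBS as 100% and 1% Triton X-100 as 0% viability; triplicates.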
A general note: Tetrazolium dyes change colour on reduction, which living cells bring about.

The next data set relates to Salmonella typhimurium. The experiment in a line: Antibacterial activity against Salmonella typhimurium after 20 hrs by liquid growth inhibition assay. Format: functional, Salmonella enterica subsp. enterica serovar Typhimurium. In short, it runs like this: as §1
Another data set relates to Enterococcus faecalis. Description: Antibacterial activity against Enterococcus faecalis after 20 hrs by liquid growth inhibition assay. Format: functional. In short, it runs like this: (§4)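 Bacteria grown in brain heart infusion and challenged at mid-log phase (starting D600 = 0.001) with water-dissolved peptides at final 20–640 μg.mL-1. After 20 h at 30°C, OD at 595 nm was read. MIC is the lowest concentration giving complete (100%) growth inhibition.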

For the next data set, the system named is Staphylococcus aureus. Description: Antibacterial activity against Staphylococcus aureus after 20 hrs by liquid growth inhibition assay. Format: functional. In short, it runs like this:
as §1

A further data set deals with Vibrio splendidus. Description: Antibacterial activity against Vibrio splendidus after 20 hrs by liquid growth inhibition assay. Type of data set: functional. In short, it runs like this:
(§5)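 Vibrios cultured in saline poor broth (1% peptone, 1.5% NaCl, pH 7.2), diluted from mid-log phase to starting D600 = 0.001, then exposed to water-dissolved peptides at final 20–640 μg.mL-1. Incubated 20 h at 18°C; OD read at 595 nm. MIC is the lowest concentration giving 100% inhibition.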

A further data set relates to Priestia megaterium. Description: Antibacterial activity against Bacillus megaterium after 20 hrs by liquid growth inhibition assay. Format: functional. In short, it runs like this: as §1
The next data set deals with Vibrio harveyi. The experiment in a line: Antibacterial activity against Vibrio harveyi after 20 hrs by liquid growth inhibition assay. Type of data set: functional. In short, it runs like this:
as §5

The next data set relates to Vibrio aestuarianus. The experiment in a line: Antibacterial activity against Vibrio aestuarianus after 20 hrs by liquid growth inhibition assay. Format: functional. The gist of the method:
as §5

A further data set concerns Listeria monocytogenes. The experiment in a line: Antibacterial activity against Listeria monocytogenes after 20 hrs by liquid growth inhibition assay. Type of data set: functional. In short, it runs like this: as §4
The next data set deals with Pseudomonas aeruginosa. The experiment in a line: Antibacterial activity against Pseudomonas aeruginosa after 20 hrs by liquid growth inhibition assay. Type of data set: functional. The gist of the method: as §1
The test system of the next data set is Klebsiella pneumoniae. The experiment in a line: Antibacterial activity against Klebsiella pneumoniae after 20 hrs by liquid growth inhibition assay. Type of data set: functional. In short, it runs like this: as §1
A further data set deals with Vibrio alginolyticus. The experiment in a line: Antibacterial activity against Vibrio alginolyticus after 20 hrs by liquid growth inhibition assay. Format: functional. In short, it runs like this: as §5
Data set [2] can be described thus: Toxicity in rabbit erythrocytes assessed as hemolysis up to 320 ug/ml. Type of data set: cell-based, Oryctolagus cuniculus, Erythrocyte. To be noted: read-out: Activity. The gist of the method:
(§6)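 Freshly isolated rabbit erythrocytes were incubated 1 h at 37°C with peptide in PBS at 20 to 320 μg.mL−1. Supernatant OD was read at 415 nm, with PBS as zero and 1% Triton X-100 as 100% hemolysis; triplicate for each concentration and control.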

The nature of data set [3]: Ratio of toxicity in CHOK1 cells to MIC for Salmonella typhimurium. Format: functional, CHO-K1.
In data set [4] the test system is CHO-K1. The experiment in a line: Cytotoxicity against CHOK1 cells assessed as cell viability up to 40 ug/ml after 36 hrs by MTT assay. The settings on record: chinese hamster, cho-k1, 36 h. Format: cell-based, Cricetulus griseus. In short, it runs like this:
as §3

Data set [5] is described as follows: Ratio of toxicity in CHOK1 cells to MIC for Staphylococcus aureus. Format: functional, CHO-K1.
Data set [6] concerns CHO-K1. Described as §2. Type of data set: cell-based, Cricetulus griseus. To be noted: chinese hamster, cho-k1, 36 h. The gist of the method: as §3
Data set [7] can be described thus: Ratio of toxicity in CHOK1 cells to MIC for Listeria monocytogenes. Type of data set: functional, CHO-K1.
Data set [8] in a line: Cytotoxicity against CHOK1 cells assessed as cell viability at 160 ug/ml after 36 hrs by MTT assay. Type of data set: cell-based, Cricetulus griseus. To be noted: chinese hamster, CHO-K1 cells; read-out: Activity. The gist of the method:
as §3

A short description of data set [9]: Ratio of HD50 for rabbit erythrocytes to MIC for Staphylococcus aureus. Format: functional.
Data set [10] is described as follows: Toxicity in rabbit erythrocytes assessed as hemolysis. Type of data set: cell-based, Oryctolagus cuniculus, Erythrocyte. The settings on record: read-out: HD50 (the source's name). The gist of the method: as §6
The mark [11] stands for this setting: Salmonella enterica subsp. enterica serovar Typhimurium.

≈ marks a conversion by molar mass, not a printed value. Calls of active or inactive are those of the source. Starred links: 1 amine or outer side, 2 acyl side, 3 side chain; linkers in the order of their positions; H or OH if unused. Non-standard residues stand in square brackets, D forms with d. Residues, ends and D or L forms follow the SMILES beside them. *: point of attachment. azaβ3(1Nal) = O=C(CN(Cc1cccc2ccccc12)N[*:1])[*:2]; X2 = O=C(CN(Cc1ccc2ccccc2c1)N[*:1])[*:2]; X1 = NC(=O)CN(Cc1cccc2ccccc12)N*; X3 = NC(=O)CN(Cc1ccc2ccccc2c1)N*; X4 = NCCCCN(CC(=O)[*:2])N[*:1]

The term MIC denotes the smallest concentration in the dilution series that meets the test's criterion for growth inhibition.

`CC(C)C[C@H](NC(=O)CN(Cc1ccc2ccccc2c1)NC(=O)[C@H](C)NC(=O)[C@H](CCCCN)NC(=O)CNC(=O)[C@H](CO)NC(=O)[C@H](CC(C)C)NC(=O)[C@H](C)N)C(=O)N[C@@H](CCCNC(=N)N)C(=O)NN(CC(N)=O)Cc1ccc2ccccc2c1` (H-ALSGKA[X2]LR-X3): the MIC was 160 µg/mL (≈ 129 µM) against Escherichia coli; 160 µg/mL (≈ 129 µM) in the data set on Salmonella typhimurium (Salmonella enterica); more than 640 µg/mL against Enterococcus faecalis; 40 µg/mL (≈ 32.3 µM) against Staphylococcus aureus; 640 µg/mL (≈ 517 µM) against Vibrio splendidus; 80 µg/mL (≈ 64.6 µM) against Priestia megaterium. The MIC is 640 µg/mL (≈ 517 µM) in the data set on Vibrio harveyi; 80 µg/mL (≈ 64.6 µM) against Vibrio aestuarianus; 160 µg/mL (≈ 129 µM) with Listeria monocytogenes; 320 µg/mL (≈ 258 µM) against Pseudomonas aeruginosa; more than 640 µg/mL against Klebsiella pneumoniae; more than 640 µg/mL in the data set with Vibrio alginolyticus. The viability at 36 h, 640 ug/ml in data set [1] amounted to 47%.
As for `CC(C)C[C@H](NC(=O)CN(Cc1ccc2ccccc2c1)NC(=O)[C@H](C)NC(=O)[C@H](CCCCN)NC(=O)CNC(=O)[C@H](CO)NC(=O)[C@H](CC(C)C)NC(=O)[C@H](C)N)C(=O)N[C@@H](CCCNC(=N)N)C(=O)N[C@@H](Cc1ccccc1)C(N)=O` (H-ALSGKA[X2]LRF-NH2), the MIC in the data set on Escherichia coli is 320 µg/mL (≈ 273 µM); with Salmonella typhimurium (Salmonella enterica) it was 80 µg/mL (≈ 68.2 µM); with Enterococcus faecalis it was more than 640 µg/mL; in the data set with Staphylococcus aureus, 80 µg/mL (≈ 68.2 µM); against Vibrio splendidus, 20 µg/mL (≈ 17 µM); with Priestia megaterium, 80 µg/mL (≈ 68.2 µM). Besides, the MIC against Vibrio harveyi was 40 µg/mL (≈ 34.1 µM); with Vibrio aestuarianus it was 40 µg/mL (≈ 34.1 µM); with Listeria monocytogenes, 80 µg/mL (≈ 68.2 µM); with Pseudomonas aeruginosa, 160 µg/mL (≈ 136 µM); with Vibrio alginolyticus, 80 µg/mL (≈ 68.2 µM). Moreover, the hemolysis in [2] was found to be 5%. The MIC result with Klebsiella pneumoniae is “inactive”.
On to `CC(C)C[C@H](NC(=O)CN(Cc1cccc2ccccc12)NC(=O)[C@H](C)NC(=O)[C@H](CCCCN)NC(=O)CNC(=O)[C@H](CO)NC(=O)[C@H](CC(C)C)NC(=O)[C@H](C)N)C(=O)N[C@@H](CCCNC(=N)N)C(=O)NN(CC(N)=O)Cc1cccc2ccccc12` (H-ALSGKA[azaβ3(1Nal)]LR-X1), for which the MIC against Escherichia coli was 40 µg/mL (≈ 32.3 µM); against Salmonella typhimurium (Salmonella enterica), 80 µg/mL (≈ 64.6 µM); against Enterococcus faecalis, more than 640 µg/mL; with Staphylococcus aureus, 20 µg/mL (≈ 16.1 µM); against Vibrio splendidus, 320 µg/mL (≈ 258 µM); in the data set with Priestia megaterium, 20 µg/mL (≈ 16.1 µM). The MIC was 640 µg/mL (≈ 517 µM) against Vibrio harveyi; 80 µg/mL (≈ 64.6 µM) against Vibrio aestuarianus; 80 µg/mL (≈ 64.6 µM) in the data set on Listeria monocytogenes; 160 µg/mL (≈ 129 µM) in the data set on Pseudomonas aeruginosa; more than 640 µg/mL against Vibrio alginolyticus. Also, the Ratio in [3] stood at 8; in data set [5] it was 32; in data set [7], 8; in data set [9], 10. Further, the values for the Activity result with CHO-K1 [4] and in the data set on CHO-K1 [6] were “Non-toxic” and “Toxic”, respectively. Further, in data set [8], the viability at 36 h, 160 ug/ml came out at 78%. Moreover, the MIC entry with Klebsiella pneumoniae is “inactive”. The HC50 in data set [10] was found to be 200 µg/mL.
Take `CC(C)C[C@H](NC(=O)[C@H](C)N)C(=O)N[C@@H](CO)C(=O)NCC(=O)NN(CCCCN)CC(=O)N[C@@H](C)C(=O)N[C@@H](Cc1ccccc1)C(=O)N[C@@H](CC(C)C)C(=O)N[C@@H](CCCNC(=N)N)C(=O)N[C@@H](Cc1ccccc1)C(N)=O` (H-ALSG[X4]AFLRF-NH2): the MIC entry in the data set on Escherichia coli, in the data set on Salmonella typhimurium (setting [11]), with Enterococcus faecalis, in the data set on Staphylococcus aureus, in the data set on Priestia megaterium and in the data set on Vibrio harveyi was “inactive” in each case. In addition, the MIC result in the data set with Vibrio aestuarianus, with Listeria monocytogenes, in the data set on Klebsiella pneumoniae and in the data set with Vibrio alginolyticus was “inactive” each time. Moreover, the results for the MIC against Vibrio splendidus and against Pseudomonas aeruginosa were 320 µg/mL (≈ 285 µM) and more than 640 µg/mL, respectively.
Consider `CC1(C)S[C@@H]2[C@H](NC(=O)[C@H](N)c3ccccc3)C(=O)N2[C@H]1C(=O)O` [AMPICILLIN], for which the MIC with Escherichia coli is 5 µg/mL (≈ 14.3 µM); in the data set with Salmonella typhimurium (Salmonella enterica) it was 5 µg/mL (≈ 14.3 µM); with Enterococcus faecalis, 5 µg/mL (≈ 14.3 µM); with Staphylococcus aureus it was 5 µg/mL (≈ 14.3 µM); against Vibrio splendidus, 10 µg/mL (≈ 28.6 µM); in the data set with Priestia megaterium it was 20 µg/mL (≈ 57.2 µM). In addition, the MIC in the data set on Vibrio harveyi was more than 320 µg/mL; with Vibrio aestuarianus it was 5 µg/mL (≈ 14.3 µM); in the data set on Listeria monocytogenes it was 5 µg/mL (≈ 14.3 µM); against Pseudomonas aeruginosa it was 320 µg/mL (≈ 916 µM); against Klebsiella pneumoniae it was 5 µg/mL (≈ 14.3 µM); against Vibrio alginolyticus, more than 320 µg/mL.
Consider H-ALSGDAFLRF-NH2, for which the MIC in the data set on Escherichia coli was 640 µg/mL; against Vibrio splendidus, 320 µg/mL; against Priestia megaterium it was 640 µg/mL; in the data set on Vibrio harveyi, more than 640 µg/mL; in the data set with Vibrio aestuarianus, 640 µg/mL; in the data set with Vibrio alginolyticus it was 320 µg/mL. Moreover, the MIC result with Salmonella typhimurium (setting [11]), in the data set on Enterococcus faecalis, with Staphylococcus aureus, in the data set on Listeria monocytogenes, with Pseudomonas aeruginosa and in the data set with Klebsiella pneumoniae was “inactive” throughout.
Take H-ALSGKAFLRF-NH2: the MIC in the data set with Escherichia coli amounted to 80 µg/mL; against Salmonella typhimurium (Salmonella enterica), 320 µg/mL; with Staphylococcus aureus it was 320 µg/mL; against Vibrio splendidus it was 40 µg/mL; against Priestia megaterium, 80 µg/mL; in the data set with Vibrio harveyi it was 320 µg/mL. The MIC was 80 µg/mL against Vibrio aestuarianus, 640 µg/mL against Pseudomonas aeruginosa, more than 640 µg/mL in the data set on Klebsiella pneumoniae and 320 µg/mL against Vibrio alginolyticus. For the same compound, in data set [2], the hemolysis is less than 1.5%. Further, the viability at 36 h, 640 ug/ml in data set [1] turned out to be 87%. The MIC entry in the data set on Enterococcus faecalis and in the data set on Listeria monocytogenes was “inactive” in each case.
